From ChEMBL document CHEMBL1142517, “Discovery of an orally bioavailable small molecule inhibitor of prosurvival B-cell lymphoma 2 proteins” (J Med Chem, 2008)

What was measured:
[1] = target: Apoptosis regulator Bcl-2 (Homo sapiens, UniProt P10415); assay: Displacement of fluorescein labeled Bax peptide from Bcl2 by fluorescence polarization assay
[2] = Cytotoxicity against IL3-dependent mouse FL5.12 cells overexpressing human Bcl2 assessed as cell viability after 24 hrs by MTS assay in absence of serum; assay type: functional, cell-based; conditions: FL5.12, 24 h
Outline: (§1)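 Mouse FL5.12 cells transfected with Bcl-XL or Bcl-2, deprived of IL-3 (no FBS or WEHI-3B conditioned medium) for 2 days. Then moved to serum-free gelatin medium (3.4 mg/mL bovine gelatin) with serially diluted compound for 24 h. Viability by MTS or CellTiter-Glo. Determinations in duplicate.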

[3] = Cytotoxicity against IL3-dependent mouse FL5.12 cells overexpressing human Bcl-XL assessed as cell viability after 24 hrs by MTS assay in absence of serum; assay type: functional, cell-based; conditions: FL5.12, 24 h; outline: as §1
[4] = Cytotoxicity against human NCI-H146 cells assessed as cell viability after 48 hrs in presence of 10% human serum; assay type: functional, cell-based; conditions: NCI-H146, 48 h
Outline: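 NCI-H146 SCLC cells maintained in RPMI 1640 with 10% FBS at 37 °C, 5% CO2. Treated for 48 h in medium with 10% human serum. Viability by CellTiter-Glo luminescence. Values from duplicate runs.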

[5] = AUC in Sprague-Dawley rat at 5 mg/kg, po; assay type: ADME, organism-based; parameters: dose 5 mg/kg, route oral; conditions: plasma
Outline: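 Sprague-Dawley rats, single 5 mg/kg oral dose by gavage in 10% DMSO in PEG-400, n = 3. Heparinized blood taken before dosing and at set times. Plasma proteins precipitated with acetonitrile, then LC-MS/MS against spiked plasma standards with an internal standard. AUC by linear trapezoidal rule.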

[6] = Ratio of AUC for Sprague-Dawley rat at 5 mg/kg, po to EC50 for human NCI-H146 cells in presence of 10% human serum; assay type: functional
Outline: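 The cells were treated for 48 h in medium with 10% human serum, and viability was read by CellTiter-Glo luminescence.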

[7] = Cmax in Sprague-Dawley rat at 5 mg/kg, po; assay type: ADME, organism-based; parameters: dose 5 mg/kg, route oral; conditions: in vivo
Outline: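 Rats (Sprague-Dawley) given 5 mg/kg by oral gavage in 10% DMSO/PEG-400, n = 3. Serial heparinized blood samples. Plasma drug level by LC-MS/MS after acetonitrile protein precipitation, quantified by linear regression of peak-area ratio to internal standard. Concentration–time data fitted multiexponentially.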

[8] = Oral bioavailability in Sprague-Dawley rat at 5 mg/kg; assay type: ADME, organism-based; conditions: in vivo
[9] = AUC in CD1 mouse at 50 mg/kg, po; assay type: ADME, organism-based; parameters: dose 50 mg/kg, route oral; conditions: plasma
Outline: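 CD-1 mice, single 50 mg/kg oral gavage in 2% DMSO/5% Tween-80/20% propylene glycol/73% D5W, n = 27. Groups of three euthanized by CO2 at set times and blood taken by cardiac puncture. Plasma by LC-MS/MS. AUC by linear trapezoidal rule.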

[10] = AUC in Beagle dog at 2.5 mg/kg, iv or po; assay type: ADME, organism-based, Canis lupus familiaris; parameters: dose 2.5 mg/kg, route oral; conditions: plasma
Outline: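 Beagle dogs, single 2.5 mg/kg dose in 10% DMSO in PEG-400, n = 3 per route. Intravenous dose given as a slow cephalic-vein bolus; oral dose by gavage followed by 10 mL water. Plasma by LC-MS/MS. AUC by linear trapezoidal rule.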

[11] = AUC in cynomolgus monkey at 2.5 mg/kg, po; assay type: ADME, organism-based, Macaca fascicularis; parameters: dose 2.5 mg/kg, route oral; conditions: plasma
Outline: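 Cynomolgus monkeys, single 2.5 mg/kg oral dose in 10% DMSO in PEG-400 by gastric intubation followed by 5 mL water, n = 3. Serial heparinized plasma assayed by LC-MS/MS. AUC by linear trapezoidal rule.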

[12] = Oral elimination half life in Sprague-Dawley rat; assay type: ADME, organism-based; conditions: in vivo, read-out: beta t1/2 (converted)
[13] = Oral elimination half life in CD1 mouse; assay type: ADME, organism-based; conditions: in vivo, read-out: beta t1/2 (converted)
[14] = Oral elimination half life in Beagle dog; assay type: ADME, organism-based, Canis lupus familiaris; conditions: in vivo, read-out: beta t1/2 (converted)
[15] = Oral elimination half life in cynomolgus monkey; assay type: ADME, organism-based, Macaca fascicularis; conditions: in vivo, read-out: beta t1/2 (converted)
[16] = Oral bioavailability in CD1 mouse; assay type: ADME, organism-based; conditions: in vivo
[17] = Oral bioavailability in Beagle dog; assay type: ADME, organism-based, Canis lupus familiaris; conditions: in vivo
[18] = Oral bioavailability in cynomolgus monkey; assay type: ADME, organism-based, Macaca fascicularis; conditions: in vivo
[19] = Oral bioavailability in Sprague-Dawley rat; assay type: ADME, organism-based; conditions: in vivo
NCI-H1963 (Homo sapiens) = assay: Antitumor activity against human NCI-H1963 cells xenografted C.B-17 SCID-bg mouse assessed as inhibition of tumor growth at 100 mg/kg, po daily once for 21 days; conditions: 504 h, read-out: TGI

Chain of Apoptosis regulator Bcl-2 (P10415 whole entry): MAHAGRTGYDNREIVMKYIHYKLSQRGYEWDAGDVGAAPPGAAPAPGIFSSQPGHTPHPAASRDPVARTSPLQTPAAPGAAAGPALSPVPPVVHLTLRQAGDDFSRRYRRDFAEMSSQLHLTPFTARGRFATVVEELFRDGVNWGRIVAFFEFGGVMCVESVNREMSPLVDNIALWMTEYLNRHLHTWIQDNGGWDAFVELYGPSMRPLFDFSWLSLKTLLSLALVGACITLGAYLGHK

Ki [1] [nM]	AUC [5] [µM·h]	Compound	EC50 [2] [nM]	EC50 [3] [nM]	EC50 [4] [nM]	Ratio [6]	other results
< 1	2.19	CN(C)CC[C@H](CSc1ccccc1)Nc1ccc(S(=O)(=O)NC(=O)c2ccc(N3CCN(Cc4ccccc4-c4ccc(Cl)cc4)CC3)cc2)cc1C#N	49	225	1930	1.1	–
< 1	–	CN(C)CC[C@H](CSc1ccccc1)Nc1ccc(S(=O)(=O)NC(=O)c2ccc(N3CCN(CC4=C(c5ccc(Cl)cc5)CCC(C)(C)C4)CC3)cc2)cc1[N+](=O)[O-]	0.6	0.9	98	–	–
< 1	–	CN(C)CC[C@H](CSc1ccccc1)Nc1ccc(S(=O)(=O)NC(=O)c2ccc(N3CCN(Cc4ccccc4-c4ccc(Cl)cc4)CC3)cc2)cc1OC(F)(F)F	230	805	5080	–	–
< 1	–	CN(C)CC[C@H](CSc1ccccc1)Nc1ccc(S(=O)(=O)NC(=O)c2ccc(N3CCN(CC4=C(c5ccc(Cl)cc5)CCCCC4)CC3)cc2)cc1[N+](=O)[O-]	< 1	5	51.9	–	–
2.4	–	CN(C)CC[C@H](CSc1ccccc1)Nc1ccc(S(=O)(=O)NC(=O)c2ccc(N3CCN(CC4=C(c5ccc(Cl)cc5)CCOC4)CC3)cc2)cc1[N+](=O)[O-]	33	55	266	–	–
< 1	0.65	CN(C)CC[C@H](CSc1ccccc1)Nc1ccc(S(=O)(=O)NC(=O)c2ccc(N3CCN(CC4=C(c5ccc(Cl)cc5)CCCC4)CC3)cc2)cc1[N+](=O)[O-]	11	29	25.7	25.3	–
< 1	–	CN(C)CC[C@H](CSc1ccccc1)Nc1ccc(S(=O)(=O)NC(=O)c2ccc(N3CCN(CC4=C(c5ccc(Cl)cc5)CCC4)CC3)cc2)cc1[N+](=O)[O-]	51	143	691	–	–
< 1	–	CN(C)CC[C@H](CSc1ccccc1)Nc1ccc(S(=O)(=O)NC(=O)c2ccc(N3CCN(C/C4=C(\c5ccc(Cl)cc5)CCCCCC4)CC3)cc2)cc1[N+](=O)[O-]	39	21	200	–	–
< 1	10.4	O=C(NS(=O)(=O)c1ccc(NCCSc2ccccc2)c([N+](=O)[O-])c1)c1ccc(N2CCN(Cc3ccccc3-c3ccc(Cl)cc3)CC2)cc1	–	–	33000	0.32	Cmax [7]: 1150 nM; bioavailability [8]: 28%
< 1	0.83	CN(C)CC[C@H](CSc1ccccc1)Nc1ccc(S(=O)(=O)NC(=O)c2ccc(N3CCN(Cc4ccccc4-c4ccc(Cl)cc4)CC3)cc2)cc1S(=O)(=O)C(F)(F)F	4.7	12	39.4	21	–
< 1	1.16	O=C(NS(=O)(=O)c1ccc(N[C@H](CCN2CCOCC2)CSc2ccccc2)c([N+](=O)[O-])c1)c1ccc(N2CCN(Cc3ccccc3-c3ccc(Cl)cc3)CC2)cc1	–	–	610	1.9	Cmax [7]: 200 nM; bioavailability [8]: 16%
< 1	–	CN(C)CC[C@H](CSc1ccccc1)Nc1ccc(S(=O)(=O)NC(=O)c2ccc(N3CCN(Cc4ccccc4-c4ccc(Cl)cc4)CC3)cc2)cc1S(C)(=O)=O	170	415	3490	–	–
< 1	–	CN(C)CC[C@H](CSc1ccccc1)Nc1ccc(S(=O)(=O)NC(=O)c2ccc(N3CCN(Cc4ccccc4-c4ccc(Cl)cc4)CC3)cc2)cc1	2700	15000	78700	–	–
< 1	3.87	O=C(NS(=O)(=O)c1ccc(N[C@H](CCN2CCOCC2)CSc2ccccc2)c(S(=O)(=O)C(F)(F)F)c1)c1ccc(N2CCN(CC3=C(c4ccc(Cl)cc4)CCCC3)CC2)cc1	1.1	0.7	58.9	65.7	AUC [9]: 25.2 µM·h; AUC [10]: 3.8 µM·h; AUC [11]: 1.9 µM·h
< 1	–	Cc1cc(S(=O)(=O)NC(=O)c2ccc(N3CCN(Cc4ccccc4-c4ccc(Cl)cc4)CC3)cc2)ccc1N[C@H](CCN(C)C)CSc1ccccc1	673	–	28800	–	–
< 1	4.41	CN(C)CC[C@H](CSc1ccccc1)Nc1ccc(S(=O)(=O)NC(=O)c2ccc(N3CCN(Cc4ccccc4-c4ccc(Cl)cc4)CC3)cc2)cc1C(F)(F)F	42	122	2460	1.8	Cmax [7]: 370 nM; bioavailability [8]: 24%
< 1	1.25	CN(C)CC[C@H](CSc1ccccc1)Nc1ccc(S(=O)(=O)NC(=O)c2ccc(N3CCN(Cc4ccccc4-c4ccc(Cl)cc4)CC3)cc2)cc1C(=O)C(F)(F)F	55	329	2010	0.62	–
–	0.28	CN(C)CC[C@H](CSc1ccccc1)Nc1ccc(S(=O)(=O)NC(=O)c2ccc(N3CCN(Cc4ccccc4-c4ccc(Cl)cc4)CC3)cc2)cc1[N+](=O)[O-] [ABT 737]	7.7	30	87	–	bioavailability [8]: 6%
–	6.26	CC1(C)CCC(c2ccc(Cl)cc2)=C(CN2CCN(c3ccc(C(=O)NS(=O)(=O)c4ccc(N[C@H](CCN5CCOCC5)CSc5ccccc5)c(S(=O)(=O)C(F)(F)F)c4)cc3)CC2)C1 [NAVITOCLAX]	5.9	4.2	86.7	–	bioavailability [8]: 20%; AUC [9]: 56.7 µM·h; AUC [10]: 27.8 µM·h; AUC [11]: 6.61 µM·h; half-life [12]: 4 h; half-life [13]: 4 h; half-life [14]: 4 h; half-life [15]: 4 h; bioavailability [16]: 20%; bioavailability [17]: 20%; bioavailability [18]: 20%; bioavailability [19]: 20%; inhibition in vivo at 100 mg/kg (NCI-H1963 (Homo sapiens)): 100%
